The results in this text go back to ChEMBL document CHEMBL1126763, “Nonpeptide angiotensin II receptor antagonists. Synthesis and biological activity of potential prodrugs of benzimidazole-7-carboxylic acids” (J Med Chem, 1993).

Common to all, as to format: functional, organism-based
Common to all, as to design: dose 0.1 mg/kg

Assay [1] has as its target T1, Angiotensin II receptor (Rattus norvegicus) (UniProt P29089+P25095+P35351). In words: Inhibitory activity on AII (100 ng/kg iv)-induced pressor response after administration at 0.1 mg/kg po in conscious male Sprague-Dawley rats at 3 h. An outline of the steps:
(§1)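 Conscious male Sprague-Dawley rats received test compounds orally at 0.1 mg/kg. AII (100 ng/kg iv) was given as a pressor challenge at each time point after dosing, and percent inhibition of the pressor response was recorded. Experiments were run in duplicate (n = 2); parent drug and one ester used n = 3. Inhibition may vary by less than 30%.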

The target in assay [2] is T1, Angiotensin II receptor (Rattus norvegicus). In words: Inhibitory activity on AII (100 ng/kg iv)-induced pressor response after administration at 0.1 mg/kg po in conscious male Sprague-Dawley rats at 2 h. An outline of the steps: as §1
Assay [3] shares this target. In words: Inhibitory activity on AII (100 ng/kg iv)-induced pressor response at 0.1 mg/kg po in conscious male Sprague-Dawley rats at 1 h. An outline of the steps:
as §1

Assay [4] shares this target. Put plainly: Inhibitory activity on AII (100 ng/kg iv)-induced pressor response after administration at 0.1 mg/kg po in conscious male Sprague-Dawley rats at 5 h. Summed up: as §1
Assay [5] has the same target. In words: Inhibitory activity on AII (100 ng/kg iv)-induced pressor response after administration at 0.1 mg/kg po in conscious male Sprague-Dawley rats at 24 h. An outline of the steps:
as §1

The target is the same in assay [6]. Put plainly: Inhibitory effect on AII (100 ng/kg iv)-induced pressor response after administration at 0.1 mg/kg po in conscious male Sprague-Dawley rats at 0.5 h. Summed up: as §1
Assay [7] has the same target. In words: Inhibitory activity on AII (100 ng/kg iv)-induced pressor response after administration at 0.1 mg/kg po in conscious male Sprague-Dawley rats at 7 h. Summed up:
as §1

Take `CCOc1nc2cccc(C(=O)OCc3oc(=O)oc3C)c2n1Cc1ccc(-c2ccccc2-c2nn[nH]n2)cc1`: the inhibition (as a rule, the relative decrease from the control value, in per cent) in assay [1] amounted to 85%; in assay [2], 87%; in assay [3], 83%; in assay [4], 70%; in assay [5], 6%; in assay [6] it was 49%. Further, the inhibition in assay [7] came out at 44%.
As for `CCOc1nc2cccc(C(=O)OCOC(=O)CC)c2n1Cc1ccc(-c2ccccc2-c2nn[nH]n2)cc1`, the inhibition was 60% in assay [1]; 60% in assay [2]; 76% in assay [3]; 38% in assay [4]; -4% in assay [5]; 76% in assay [6]. Moreover, the inhibition in assay [7] worked out at 31%.
As to `CCOc1nc2cccc(C(=O)OCOC(=O)OC3CCCC3)c2n1Cc1ccc(-c2ccccc2-c2nn[nH]n2)cc1`, the inhibition came out at 68% in assay [1]; 55% in assay [2]; 14% in assay [3]; 77% in assay [4]; 14% in assay [5]; 5% in assay [6]. In assay [7], the inhibition was 64%.
Regarding `CCOc1nc2cccc(C(=O)OC(C)OC(C)=O)c2n1Cc1ccc(-c2ccccc2-c2nn[nH]n2)cc1` (stereo unspecified), the inhibition in assay [1] is 86%; in assay [2] it was 92%; in assay [3] it was 90%; in assay [4], 84%; in assay [5] it was 28%; in assay [6] it was 86%. Besides, the inhibition in assay [7] turned out to be 75%.
With `CCOc1nc2cccc(C(=O)OCOC(=O)OC3CCCCC3)c2n1Cc1ccc(-c2ccccc2-c2nn[nH]n2)cc1`, the inhibition in assay [1] is 15%; in assay [2], 4%; in assay [3], -3%; in assay [4], 53%; in assay [5], 11%; in assay [6], 1%. Also, the inhibition in assay [7] was 54%.
In the case of `CCOc1nc2cccc(C(=O)OC(C)OC(=O)OC(C)C)c2n1Cc1ccc(-c2ccccc2-c2nn[nH]n2)cc1` (stereo unspecified), the inhibition is 79% in assay [1]; 84% in assay [2]; 91% in assay [3]; 80% in assay [4]; 12% in assay [5]; 70% in assay [6]. Further, in assay [7], the inhibition is 67%.
On to `CCCC(=O)OCOC(=O)c1cccc2nc(OCC)n(Cc3ccc(-c4ccccc4-c4nn[nH]n4)cc3)c12`, for which the inhibition in assay [1] was found to be 67%; in assay [2], 78%; in assay [3] it was 84%; in assay [4], 54%; in assay [5], 6%; in assay [6], 100%. Besides, the inhibition in assay [7] amounted to 48%.
For the compound `CCOc1nc2cccc(C(=O)O)c2n1Cc1ccc(-c2ccccc2-c2nnn[nH]2)cc1`, the inhibition in assay [1] came to 67%; in assay [2] it was 51%; in assay [3] it was 24%; in assay [4], 85%; in assay [5] it was 43%; in assay [6] it was 7%.
Take `CCCCc1nc(Cl)c(CO)n1Cc1ccc(-c2ccccc2-c2nnn[nH]2)cc1`: the inhibition in assay [1] was 21%; in assay [2] it was 12%; in assay [3], 1%; in assay [4], 35%; in assay [5], 17%; in assay [6], 5%. Moreover, in assay [7], the inhibition was determined as 34%.
On to `CCCCc1nc2cccc(C(=O)OCc3oc(=O)oc3C)c2n1Cc1ccc(-c2ccccc2-c2nn[nH]n2)cc1`, for which the inhibition in assay [1] turned out to be 88%; in assay [2], 81%; in assay [3], 63%; in assay [4] it was 75%; in assay [5], 55%; in assay [6], 32%. Moreover, in assay [7], the inhibition turned out to be 77%.
`CCOc1nc2cccc(C(=O)OCOC(=O)c3ccccc3)c2n1Cc1ccc(-c2ccccc2-c2nn[nH]n2)cc1`: the inhibition in assay [1] is 56%; in assay [2] it was 23%; in assay [3] it was -2%; in assay [4] it was 67%; in assay [5], 6%; in assay [6], -4%. Moreover, the inhibition in assay [7] amounted to 76%.
`CCOc1nc2cccc(C(=O)OC(C)OC(=O)OC3CCC3)c2n1Cc1ccc(-c2ccccc2-c2nn[nH]n2)cc1` (stereo unspecified): the inhibition turned out to be 83% in assay [1]; 86% in assay [2]; 77% in assay [3]; 79% in assay [4]; 25% in assay [5]; 35% in assay [6]. The inhibition in assay [7] was found to be 60%.
Turning to `CCOc1nc2cccc(C(=O)OC(C)OC(=O)OC(CC)CC)c2n1Cc1ccc(-c2ccccc2-c2nn[nH]n2)cc1` (stereo unspecified), the inhibition in assay [1] was 84%; in assay [2], 86%; in assay [3], 72%; in assay [4], 63%; in assay [5], 13%; in assay [6] it was 16%. Also, the inhibition in assay [7] stood at 53%.
Regarding `CCCCc1nc2cccc(C(=O)OC(C)OC(=O)OCC)c2n1Cc1ccc(-c2ccccc2-c2nn[nH]n2)cc1` (stereo unspecified), the inhibition is 89% in assay [1]; 84% in assay [2]; 89% in assay [3]; 81% in assay [4]; 61% in assay [5]; 64% in assay [6]. Besides, the inhibition in assay [7] came out at 75%.
Consider `CCOc1nc2cccc(C(=O)OC(C)OC(=O)OC3CCCCC3)c2n1Cc1ccc(-c2ccccc2-c2nn[nH]n2)cc1` (stereo unspecified), for which the inhibition was 87% in assay [1]; 80% in assay [2]; 76% in assay [3]; 82% in assay [4]; 36% in assay [5]; 38% in assay [6]. Besides, in assay [7], the inhibition came out at 75%.
As for `CCOc1nc2cccc(C(=O)OCOC(=O)C(C)C)c2n1Cc1ccc(-c2ccccc2-c2nn[nH]n2)cc1`, the inhibition in assay [1] was 52%; in assay [2], 56%; in assay [3], 40%; in assay [4] it was 44%; in assay [5] it was 6%; in assay [6] it was 80%. The inhibition in assay [7] was 20%.
For `CCOc1nc2cccc(C(=O)OCOC(C)=O)c2n1Cc1ccc(-c2ccccc2-c2nn[nH]n2)cc1`, the inhibition in assay [1] was found to be 78%; in assay [2], 79%; in assay [3] it was 84%; in assay [4], 72%; in assay [5], 23%; in assay [6], 66%. Also, in assay [7], the inhibition came out at 59%.
`CCOc1nc2cccc(C(=O)OCOC(=O)C3CCCC3)c2n1Cc1ccc(-c2ccccc2-c2nn[nH]n2)cc1`: the inhibition in assay [1] is 65%; in assay [2] it was 61%; in assay [3], 31%; in assay [4], 62%; in assay [5], 9%; in assay [6], 7%. Besides, the inhibition in assay [7] was found to be 54%.
On to `CCOc1nc2cccc(C(=O)OCOC(=O)OCC3CC3)c2n1Cc1ccc(-c2ccccc2-c2nn[nH]n2)cc1`, for which the inhibition in assay [1] was 58%; in assay [2], 57%; in assay [3], 49%; in assay [4], 44%; in assay [5], 22%; in assay [6], 10%. Further, in assay [7], the inhibition was found to be 30%.
For the compound `CCOc1nc2cccc(C(=O)OCOC(=O)/C=C/c3ccccc3)c2n1Cc1ccc(-c2ccccc2-c2nn[nH]n2)cc1`, the inhibition in assay [1] was 80%; in assay [2], 80%; in assay [3], 36%; in assay [4], 61%; in assay [5], 3%; in assay [6], -3%. Also, the inhibition in assay [7] turned out to be 64%.
On to `CCOc1nc2cccc(C(=O)OCOC(=O)OC(C)C)c2n1Cc1ccc(-c2ccccc2-c2nn[nH]n2)cc1`, for which the inhibition in assay [1] came to 72%; in assay [2] it was 79%; in assay [3] it was 55%; in assay [4], 68%; in assay [5], 28%; in assay [6], 23%. For the same compound, in assay [7], the inhibition was 57%.
With `CCOc1nc2cccc(C(=O)OCOC(=O)C3CCCCC3)c2n1Cc1ccc(-c2ccccc2-c2nn[nH]n2)cc1`, the inhibition turned out to be 85% in assay [1]; 76% in assay [2]; 5% in assay [3]; 89% in assay [4]; 14% in assay [5]; 0% in assay [6]. For the same compound, the inhibition in assay [7] is 80%.
For the compound `CCCCc1nc2cccc(C(=O)OCc3ccncc3)c2n1Cc1ccc(-c2ccccc2-c2nn[nH]n2)cc1`, the inhibition in assay [1] was determined as 16%; in assay [2], 18%; in assay [3], 16%; in assay [4] it was 18%; in assay [6] it was 4%; in assay [7], 8%.
For `CCOC(=O)OC(C)OC(=O)c1cccc2nc(OCC)n(Cc3ccc(-c4ccccc4-c4nn[nH]n4)cc3)c12` (stereo unspecified), the inhibition in assay [1] worked out at 89%; in assay [2] it was 95%; in assay [3], 87%; in assay [4], 81%; in assay [5] it was 7%; in assay [6], 74%. In assay [7], the inhibition came to 71%.
